Results from ChEMBL document CHEMBL4351026, “Antifungal activity, mode of action variability, and subcellular distribution of coumarin-based antifungal azoles” (Eur J Med Chem, 2019).
≈ marks a conversion by molar mass, not a printed value. Calls of active or inactive are those of the source. The rule behind the calls is not given here.

What was measured:
Candida dubliniensis = test: Antifungal activity against Candida dubliniensis T-99 assessed as reduction in fungal cell growth incubated for 24 hrs by MTT based broth double dilution method; format: functional; conditions: T-99, 24 h
In short: (§1)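 Broth double-dilution in Casitone broth. Starter cultures were grown 24 or 48 h at 37 °C, 5% CO₂, diluted 1:100, and added to serial two-fold dilutions at 64 to 0.007 µg/mL. Final inoculum was 5 x 10^4 to 5 x 10^5 CFU/mL; DMSO was 0.0012–1.3%. Plates were incubated at 37 °C, 5% CO₂, then MTT was added for 2 h. MIC followed CLSI M27-A3. Triplicates, two independent experiments.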

HEK-293T = test: Cytotoxicity against human HEK293T cells assessed as reduction in cell viability at 5 to 50 uM incubated for 24 hrs by XTT assay; format: cell-based
In short: (§2)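 HEK-293T were grown in DMEM with 10% FBS; HepG2 in RPMI with 15% FBS; both at 37 °C, 5% CO₂. Cells (4000 HepG2 or 7000 HEK-293T per well) were seeded on poly-D-lysine wells. After 24 h the medium was renewed and compounds added at 5–50 µM from 1 mM stocks in 10% DMSO/0.3% Tween/PBS. After 24 h more, XTT was added for 2 h at 37 °C; absorbance was read at 475 nm against 660 nm reference.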

[1] = Cytotoxicity against human HepG2 cells assessed as reduction in cell viability at 5 to 50 uM incubated for 24 hrs by XTT assay relative to control; format: cell-based; conditions: read-out: INH
In short: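 HepG2 cells were maintained in RPMI with 15% FBS, 1% NEAA, 1% pyruvate and pen-strep-nystatin at 37 °C and 5% CO2. 4000 cells/well were plated on poly-D-lysine coating and given fresh medium after 24 h. Compounds were dosed at 5–50 µM from 1 mM stocks in 10% DMSO/0.3% Tween/PBS and incubated 24 h. Viability was read by XTT (2 h, 37 °C) at 475 nm against 660 nm.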

[2] = Cytotoxicity against human HEK293T cells assessed as reduction in cell viability at 5 to 50 uM incubated for 24 hrs by XTT assay relative to control; format: cell-based, HEK-293T; conditions: HEK293T cells, read-out: INH
In short: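 HEK-293T cells were grown in DMEM with 10% FBS, 1% NEAA, 1% pyruvate and pen-strep-nystatin at 37 °C and 5% CO2. 7000 cells/well were seeded on poly-D-lysine-coated wells. After 24 h the medium was renewed and compounds were added at 5–50 µM from 1 mM stocks in 10% DMSO/0.3% Tween/PBS. After 24 h, XTT was added for 2 h at 37 °C, with absorbance read at 475 nm (reference 660 nm).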

HepG2 = test: Cytotoxicity against human HepG2 cells assessed as reduction in cell viability at 5 to 50 uM incubated for 24 hrs by XTT assay; format: cell-based; conditions: hepg2, 24 h; in short: as §2
Nakaseomyces glabratus [3] = test: Antifungal activity against Candida glabrata 192 assessed as reduction in fungal cell growth incubated for 48 hrs by MTT based broth double dilution method; format: functional; conditions: Nakaseomyces glabratus, 192, 48 h; in short: as §1
Nakaseomyces glabratus [4] = test: Antifungal activity against Candida glabrata ATCC 2001 assessed as reduction in fungal cell growth incubated for 24 hrs by MTT based broth double dilution method; format: functional; conditions: ATCC 2001, 24 h; in short: as §1
Nakaseomyces glabratus [5] = test: Antifungal activity against Candida glabrata 192 assessed as reduction in fungal cell growth incubated for 24 hrs by MTT based broth double dilution method; format: functional; conditions: Nakaseomyces glabratus, 192, 24 h; in short: as §1
Candida parapsilosis [6] = test: Antifungal activity against Candida parapsilosis ATCC 22019 assessed as reduction in fungal cell growth incubated for 24 hrs by MTT based broth double dilution method; format: functional; conditions: Lodderomyces parapsilosis, ATCC 22019, 24 h; in short: as §1
Cytochrome P450 3A4 = Cytochrome P450 3A4 (Homo sapiens, UniProt P08684); test: Inhibition of recombinant human CYP3A4 using Luciferin-PPXE as substrate preincubated for 10 mins followed by NADPH addition measured after 15 mins by luminometric method; format: ADME
In short: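 P450-Glo luminescent assay, Luciferin-PPXE substrate. Compound was mixed with membranes containing recombinant human CYP3A4; controls were vehicle with membranes lacking CYP3A4. After 10 min preincubation at 37 °C, NADPH regeneration reagent was added and the mixture kept 15 min at 37 °C. Luciferin detection reagent stopped the reaction; after 20 min at room temperature, luminescence was read. Duplicates.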

Nakaseomyces glabratus [7] = test: Antifungal activity against Candida glabrata ATCC 66032 assessed as reduction in fungal cell growth incubated for 48 hrs by MTT based broth double dilution method; format: functional; conditions: ATCC 66032, 48 h; in short: as §1
[8] = tested on: Meyerozyma guilliermondii; test: Antifungal activity against Candida guilliermondii T-47 assessed as reduction in fungal cell growth incubated for 24 hrs by MTT based broth double dilution method; format: functional; conditions: T-47, 24 h; in short: as §1
Candida albicans [9] = test: Antifungal activity against Candida albicans ATCC 90028 assessed as reduction in fungal cell growth incubated for 48 hrs by MTT based broth double dilution method; format: functional; conditions: ATCC 90028, 48 h; in short: as §1
Candida albicans [10] = test: Antifungal activity against Candida albicans P-87 assessed as reduction in fungal cell growth incubated for 24 hrs by MTT based broth double dilution method; format: functional; conditions: P-87, 24 h; in short: as §1
Nakaseomyces glabratus [11] = test: Antifungal activity against Candida glabrata ATCC 66032 assessed as reduction in fungal cell growth incubated for 24 hrs by MTT based broth double dilution method; format: functional; conditions: ATCC 66032, 24 h; in short: as §1
Candida albicans [12] = test: Antifungal activity against Candida albicans SN152 assessed as reduction in fungal cell growth incubated for 24 hrs by MTT based broth double dilution method; format: functional; conditions: SN152, 24 h; in short: as §1
Candida albicans [13] = test: Antifungal activity against Candida albicans SN152 assessed as reduction in fungal cell growth incubated for 48 hrs by MTT based broth double dilution method; format: functional; conditions: SN152, 48 h; in short: as §1
Candida parapsilosis [14] = test: Antifungal activity against Candida parapsilosis ATCC 90018 assessed as reduction in fungal cell growth incubated for 24 hrs by MTT based broth double dilution method; format: functional; conditions: Lodderomyces parapsilosis, ATCC 90018, 24 h; in short: as §1
Candida albicans [15] = test: Antifungal activity against Candida albicans ATCC 90028 assessed as reduction in fungal cell growth incubated for 24 hrs by MTT based broth double dilution method; format: functional; conditions: ATCC 90028, 24 h; in short: as §1
Candida albicans [16] = test: Antifungal activity against ERG11/ERG3 knocked out Candida albicans SN152 assessed as zone of inhibition at 25 ug […] by disk diffusion method; format: functional, organism-based
Candida albicans [17] = test: Antifungal activity against Candida albicans SN152 assessed as zone inhibition at 25 ug incubated for 24 hrs by disk diffusion method; format: functional, organism-based
In short: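 Strains were streaked on YPD agar and grown at 30 °C: 24 h for parental SN152, 48 h for the erg11ΔΔ erg3ΔΔ mutant. Colonies were suspended in PBS and adjusted to OD 0.02 (SN152) or 0.03 (mutant), then spread on Casitone plates. A 6-mm disk loaded with 25 µg compound was placed centrally. Plates were incubated at 30 °C and photographed after 24 h.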

Chain of Cytochrome P450 3A4 (P08684 whole entry): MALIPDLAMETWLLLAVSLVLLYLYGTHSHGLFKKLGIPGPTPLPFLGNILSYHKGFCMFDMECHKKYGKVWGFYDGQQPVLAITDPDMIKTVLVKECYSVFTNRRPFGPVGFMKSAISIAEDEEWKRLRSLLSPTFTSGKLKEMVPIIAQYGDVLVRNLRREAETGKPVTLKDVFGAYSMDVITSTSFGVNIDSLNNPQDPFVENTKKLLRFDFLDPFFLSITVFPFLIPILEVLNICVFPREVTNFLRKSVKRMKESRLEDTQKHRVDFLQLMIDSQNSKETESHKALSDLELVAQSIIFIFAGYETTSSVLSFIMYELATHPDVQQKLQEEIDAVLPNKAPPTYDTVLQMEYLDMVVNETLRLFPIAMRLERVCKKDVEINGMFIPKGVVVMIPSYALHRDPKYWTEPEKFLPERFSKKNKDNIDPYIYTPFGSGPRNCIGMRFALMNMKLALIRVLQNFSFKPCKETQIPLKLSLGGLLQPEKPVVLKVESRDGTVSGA

Row | SMILES | MIC (Candida dubliniensis) [µg/mL] | Activity (HEK-293T) | cytotoxicity at 24 h, up to 50 µM [1] [%] | cytotoxicity at 24 h, up to 50 µM [2] [%] | Activity (HepG2) | MIC (Nakaseomyces glabratus [3]) [µg/mL] | MIC (Nakaseomyces glabratus [4]) [µg/mL] | MIC (Nakaseomyces glabratus [5]) [µg/mL] | MIC (Candida parapsilosis [6]) [µg/mL] | IC50 (Cytochrome P450 3A4) [nM] | MIC (Nakaseomyces glabratus [7]) [µg/mL] | MIC [8] [µg/mL] | MIC (Candida albicans [9]) [µg/mL] | MIC (Candida albicans [10]) [µg/mL] | MIC (Nakaseomyces glabratus [11]) [µg/mL] | MIC (Candida albicans [12]) [µg/mL] | MIC (Candida albicans [13]) [µg/mL] | MIC (Candida parapsilosis [14]) [µg/mL] | MIC (Candida albicans [15]) [µg/mL] | inhibition zone (IZ) (Candida albicans [16]) | other results
1 | CCC(CC)Oc1ccc2cc(C(=O)NCC(O)(Cn3cncn3)c3ccc(Cl)cc3Cl)c(=O)oc2c1 (racemic) | 0.5 (≈ 0.917 µM) | Non-Toxic | < 40 | < 40 | Non-Toxic | > 64 | > 64 | 2 (≈ 3.67 µM) | 0.5 (≈ 0.917 µM) | ≥ 2500 | > 64 | 0.5 (≈ 0.917 µM) | 0.06 (≈ 0.11 µM) | 0.03 (≈ 0.055 µM) | > 64 | 0.06 (≈ 0.11 µM) | 0.06 (≈ 0.11 µM) | 0.25 (≈ 0.458 µM) | 0.06 (≈ 0.11 µM) | – | –
2 | CCN(CC)c1ccc2cc(C(=O)NCC(O)(Cn3ccnc3)c3ccc(Cl)cc3Cl)c(=O)oc2c1 (racemic) | 0.25 (≈ 0.472 µM) | Toxic | < 40 | < 40 | Toxic | 1 (≈ 1.89 µM) | 2 (≈ 3.78 µM) | 0.25 (≈ 0.472 µM) | 0.06 (≈ 0.113 µM) | 127 | > 64 | 0.125 (≈ 0.236 µM) | 0.03 (≈ 0.0567 µM) | 0.03 (≈ 0.0567 µM) | 4 (≈ 7.56 µM) | 0.03 (≈ 0.0567 µM) | 0.06 (≈ 0.113 µM) | 0.015 (≈ 0.0283 µM) | 0.015 (≈ 0.0283 µM) | – | –
3 | CCC(CC)Oc1ccc2cc(C(=O)NCC(O)(Cn3ccnc3)c3ccc(Cl)cc3Cl)c(=O)oc2c1 (racemic) | 0.25 (≈ 0.459 µM) | Non-Toxic | < 40 | < 40 | Non-Toxic | 1 (≈ 1.84 µM) | 2 (≈ 3.67 µM) | 0.5 (≈ 0.918 µM) | 0.5 (≈ 0.918 µM) | 251 | > 64 | 0.25 (≈ 0.459 µM) | 0.06 (≈ 0.11 µM) | 0.06 (≈ 0.11 µM) | 2 (≈ 3.67 µM) | 0.06 (≈ 0.11 µM) | 0.06 (≈ 0.11 µM) | 0.125 (≈ 0.23 µM) | 0.03 (≈ 0.0551 µM) | – | –
4 | CC(=O)N1CCN(c2ccc(OCC3COC(Cn4ccnc4)(c4ccc(Cl)cc4Cl)O3)cc2)CC1 (racemic) [KETOCONAZOLE] | 0.007 (≈ 0.0132 µM) | Toxic | < 40 | < 40 | Toxic | 0.125 (≈ 0.235 µM) | 1 (≈ 1.88 µM) | 0.06 (≈ 0.113 µM) | 0.007 (≈ 0.0132 µM) | – | 4 (≈ 7.53 µM) | 0.007 (≈ 0.0132 µM) | 0.007 (≈ 0.0132 µM) | 0.007 (≈ 0.0132 µM) | 1 (≈ 1.88 µM) | 0.007 (≈ 0.0132 µM) | 0.007 (≈ 0.0132 µM) | 0.007 (≈ 0.0132 µM) | 0.007 (≈ 0.0132 µM) | Active | inhibition zone (IZ) (Candida albicans [17]): Active
5 | OC(Cn1cncn1)(Cn1cncn1)c1ccc(F)cc1F [FLUCONAZOLE] | 4 (≈ 13.1 µM) | Non-Toxic | < 40 | < 40 | Non-Toxic | 8 (≈ 26.1 µM) | 64 (≈ 209 µM) | 8 (≈ 26.1 µM) | 2 (≈ 6.53 µM) | – | > 64 | 4 (≈ 13.1 µM) | 0.5 (≈ 1.63 µM) | 0.25 (≈ 0.816 µM) | 64 (≈ 209 µM) | 0.25 (≈ 0.816 µM) | 1 (≈ 3.27 µM) | 1 (≈ 3.27 µM) | 0.5 (≈ 1.63 µM) | inactive | inhibition zone (IZ) (Candida albicans [17]): Active
6 | CC[C@@H]([C@H](C)O)n1ncn(-c2ccc(N3CCN(c4ccc(OC[C@@H]5CO[C@@](Cn6cncn6)(c6ccc(F)cc6F)C5)cc4)CC3)cc2)c1=O [POSACONAZOLE] | 0.03 (≈ 0.0428 µM) | Toxic | < 40 | < 40 | Toxic | 0.125 (≈ 0.178 µM) | 1 (≈ 1.43 µM) | 0.125 (≈ 0.178 µM) | 0.03 (≈ 0.0428 µM) | – | > 64 | 0.03 (≈ 0.0428 µM) | 0.007 (≈ 0.00999 µM) | 0.007 (≈ 0.00999 µM) | 1 (≈ 1.43 µM) | 0.007 (≈ 0.00999 µM) | 0.007 (≈ 0.00999 µM) | 0.015 (≈ 0.0214 µM) | 0.007 (≈ 0.00999 µM) | – | –
